HNF4A DNA FP: change in binding of human HNF4 alpha to DNA; P41235; activity change, % at 10 µM; AID 1224865; HNF4a-FITC DNA binding, fluorescence polarization, 1 h; 360,000 tested, 0.3% active; in the data active means activity change above about 30%, passing the limit was not always enough
NadD inh: NadD (S. aureus) enzyme inhibition. purified NadD enzyme, colorimetric absorbance read-out. inhibition, % at 20 µM. 360,000 tested, 0.78% active; in the data active means inhibition above about 26%
Rpn11 block: Rpn11 (human) deubiquitinase inhibition. human 26S proteasome, Ub4-pepOG fluorescence polarization; 20S core pre-blocked with epoxomicin. 360,000 tested, 0.59% active. inhibition, % at 20 µM. O00487;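 active means inhibition at 20 µM, scaled to each plate's controls, above about 33%, limit read from the data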
TPT1 inh: C. albicans TPT1 enzyme inhibition; recombinant caTPT1, FP RNA substrate dephosphorylation; inhibition, % at 5 µM; 300,000 tested, 0.81% active; AID 1962;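 active means inhibition above the mean of all tested compounds plus 3 SD, set per screening campaign, cut at about 24% in these data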;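 further: plate controls were DMSO alone for no effect and ferristatin control at 100 nM for full effect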
CSN deneddyl inh: CSN deneddylation inhibition; 360,000 tested, 0.38% active; Q92905; inhibition, % at 12.5 µM; Purified CSN, SCF-Nedd8-OG deneddylation, fluorescence polarization;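 active means pattern-corrected inhibition above about 35%, with an unprinted fluorescence ratio check between 0.5 and 1.5, limit read from the data, passing the limit was not always enough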;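 further: 0% = enzyme with substrate and 100% = substrate without enzyme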
Target sequence (Q92905 whole entry, looked up, one chain of several): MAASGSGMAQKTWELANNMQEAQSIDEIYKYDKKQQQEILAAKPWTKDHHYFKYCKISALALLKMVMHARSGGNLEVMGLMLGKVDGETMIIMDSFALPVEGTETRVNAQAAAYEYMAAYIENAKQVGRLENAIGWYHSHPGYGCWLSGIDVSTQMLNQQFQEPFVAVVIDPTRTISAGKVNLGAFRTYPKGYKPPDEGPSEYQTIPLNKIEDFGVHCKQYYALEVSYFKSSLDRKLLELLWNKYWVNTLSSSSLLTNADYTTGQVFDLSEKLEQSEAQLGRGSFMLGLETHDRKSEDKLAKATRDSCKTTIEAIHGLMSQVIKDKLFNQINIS
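Detection – fluorescence polarization · System – HEK293T-derived human Csn5 enzyme · Controls – substrate-only high control, full reaction low control · Timing – 90 min, room temperature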
PP1 counter: PP1-alpha (human) inhibition in PP5 counter-screen; purified PP1alpha, OMFP fluorescence; inhibition, % at 6.7 µM; 320,000 tested, 0.9% active; AID 2235;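 active means inhibition above the mean inhibition of all tested compounds plus 3 SD, computed separately for each screening campaign, cut at about 15% in these data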
NadD inh conf: NadD (S. aureus) inhibition, single concentration confirmation; shares compounds with NadD inh; purified S. aureus NadD, colorimetric enzyme assay; inhibition, % at 20 µM; 2,000 tested, 13% active; AID 624309; in the data active means inhibition mostly above about 42%, no sharp cut-off; inactive means mostly below about 42%
Numbers without * were called inactive; . = not tested or not shown; ! = not active in a repeat. Hits are enriched below; roughly 2.7% of the tested compounds scored in any of these assays.

SMILES	HNF4A DNA FP	NadD inh	Rpn11 block	TPT1 inh	CSN deneddyl inh	PP1 counter	NadD inh conf
O=C(NC(Cc1c[nH]c2ccccc12)C(=O)N/N=C/c1cccc2ccccc12)c1cccs1 (centres undefined)	4	37*	2	-4	-2	1	25
COc1cc(NC(=O)CSc2ncnc3sc4c(c23)CCC(C)C4)c(C(=O)O)cc1OC (centres undefined)	-1	36*	4	-5	2	0	21
O=C(CSc1n[nH]c(-c2cccs2)n1)N1CCN(S(=O)(=O)c2ccc3ccccc3c2)CC1	-2	47*	-1	-5	-4	2	29
CCCCCCN1C[C@H](n2cc(C3CC3)nn2)[C@@H](O)C[C@@H]1c1ccccc1	-2	-1	0	.	5	.	.
O=C1CC(/C=C/c2ccc([N+](=O)[O-])cc2)=Nc2ccccc2N1	4	36*	6	0	6	3	2
O=C(Nc1nc(-c2ccccc2)cs1)c1ccccc1F	1	-4	-2	-1	-3	1	.
O=C1Nc2cc(C(=O)NCCN3CCCCCC3)ccc2S/C1=C\c1ccccc1	5	44*	37	2	11	3	-17
CCOC(=O)c1ccccc1NC(=O)c1ccc2c(SCC(=O)O)c3c(nc2c1)CCCC3	-2	30*	13	1	7	3	62*
Oc1ccc(C[C@H]2CN([C@@H](Cc3ccc(O)cc3)CN3CCC[C@@H]3CN3C(=S)NC[C@@H]3Cc3ccccc3)C(=S)N2CC2CCCCCC2)cc1	1	47*	2	.	-2	.	27
COc1cccc(C2/C(=C(/O)c3ccccc3)C(=O)C(=O)N2Cc2ccco2)c1 (centres undefined)	0	7	-2	-1	0	1	.
O=C(CCCn1c(=S)[nH]c2cc3c(cc2c1=O)OCO3)N1CCN(c2ccc(Cl)cc2)CC1	-1	35*	8	5	5	-6	18
N#CC1=C(N)OC2=C(C(=O)CC(c3ccco3)C2)C1c1ccc(OCc2c(F)cccc2Cl)cc1 (centres undefined)	4	34*	12	3	33	14	20
O=C(Cn1cnc(S(=O)(=O)N2CCOCC2)c1)Nc1ccc(OC(F)(F)F)cc1	4	0	0	-2	0	-1	.
COc1ccc(OC)c(CN2CCN(C(=O)[C@@H](NC(=O)c3cccc(C)c3)C(C)C)CC2)c1	1	1	-8	.	5	-2	.
CCOC(=O)c1cnc(-n2nc(C)cc2C)nc1NNc1nc(C)cc(C)n1	2	-1	-3	-5	0	6	.
Cc1nonc1NC(=O)CSc1nc2cc(Cl)ccc2c2c1CCCC2	10	30*	34	6	3	0	12
CCCCCCC(=O)Nc1nc(C)c(-c2csc(Nc3cc(Cl)ccc3C)n2)s1	7	39*	8	2	6	7	12
CCOC(=O)C1=C(O)C(=O)N(c2ccc(S(N)(=O)=O)cc2)C1c1ccc(Cl)cc1 (centres undefined)	3	7	5	2	2	12	.
CC(C)n1c(=S)[nH]c2scc(-c3cccs3)c2c1=O	-28	30*	6	3	30	9	67*
COc1ccc(C(=O)c2oc3nc(C)cc(C)c3c2N)cc1	-2	1	4	-3	-3	1	.
Cc1ccc(S(=O)(=O)N2CCN(c3ccc([N+](=O)[O-])c(Sc4nncn4C)c3)CC2)cc1	1	12	-15	-5	-15	-2	.
Oc1c(Br)cc(Br)cc1C=Nc1ccc2[nH]ncc2c1	-4	30*	23	-1	4	90*	10
CCN(CC)S(=O)(=O)c1ccc(C(=O)NNc2nc(-c3ccccc3)c3cc(Br)ccc3n2)cc1	-1	35*	-1	1	-7	11	20
Cc1ccc(CC(=O)N/N=C/c2ccc(OC(=O)c3ccc([N+](=O)[O-])cc3)cc2)cc1	-6	33*	-10	-4	-13	-4	5
Cc1ccccc1COc1ccc(/C(O)=C2/C(=O)C(=O)N(CCCn3ccnc3)C2c2ccco2)cc1 (centres undefined)	2	31*	12	-1	5	18*	53*
SMILES	HNF4A DNA FP	NadD inh	Rpn11 block	TPT1 inh	CSN deneddyl inh	PP1 counter	NadD inh conf
COc1ccc(NC(=O)C2(C)Cc3c(-c4cccc(C(F)(F)F)c4)ccnc3O2)cn1 (centres undefined)	-5	-1	-2	.	2	.	.
CCCn1c2c(c(O)c(C(=O)NCc3ccccc3)c1=O)CCCC2	0	1	-3	-1	4	-3	.
CCN(CC)c1ncnc2c1ncn2[C@H]1CN(C2CCCC2)C[C@@H](CO)O1	-9	-1	1	.	5	.	.
CCOc1ccc(S(=O)(=O)N2CCC(C(=O)OC(C)C(=O)N(C)C3CCCCC3)CC2)cc1 (centres undefined)	-2	5	5	0	4	0	.
CCOc1ccc(NC(=O)c2ccc3c(SCC(=O)O)c4c(nc3c2)CCCC4)cc1	1	13	6	-1	0	7	.
COc1cccc(N2CC(C(=O)Nc3nnc(SCC(=O)Nc4cc(C)on4)s3)CC2=O)c1 (centres undefined)	3	41*	10	-1	3	0	3
O=C1Nc2ccccc2C1=Nc1ccccc1-c1ccccc1	-7	2	-5	.	-3	.	.
CCc1ccc(C2CC(=O)N3CN(c4ccccc4)CSC3=C2C#N)cc1 (centres undefined)	-3	64*	18	0	28	5	21
CC(=O)N1CCOc2ccc(S(=O)(=O)NCC3CCC(C(=O)Nc4ccc(C)cn4)CC3)cc21 (centres undefined)	-1	2	-1	2	1	-6	.
COc1cc(/C=N/N=C(N)N)ccc1OCc1ccc(Cl)cc1	4	1	10	-1	5	14	.
O=C(O)C(c1ccccc1)C1(O)CCC1 (centres undefined)	4	1	6	.	-4	.	.
Nc1[nH]c(C(=O)c2ccccc2)c(-c2ccc([N+](=O)[O-])cc2)c1C(=O)NCCc1c[nH]c2ccccc12	1	43*	.	.	-1	.	24
N#CC1=C(S)N=C(N)C(c2nc(-c3ccccc3)cs2)C12CCCC2 (centres undefined)	8	52*	26	5	13	-3	73*
Oc1ccc(C[C@H]2CN([C@@H](Cc3cccc(O)c3)CN3CCC[C@@H]3CN3C(=S)NC[C@@H]3Cc3ccccc3)C(=S)N2CC2CCCCC2)cc1	-1	44*	2	.	2	.	33
CN(CC(=O)Nc1cccc(F)c1)C(=O)c1cc(S(=O)(=O)N2CCN(c3ccccc3)CC2)ccc1Cl	-4	4	-2	.	4	1	.
CCOc1ccc(Cl)cc1-c1cc(C(=O)NCCc2ccncc2)[nH]n1	2	2	-5	.	1	.	.

Compound activity as filed in PubChem.
